Test results taken from ChEMBL document CHEMBL1159370, “A novel NO-production-inhibiting triterpene and cytotoxicity of known alkaloids from Euonymus laxiflorus” (J Nat Prod, 2003).
Values after ≈ are worked out from the molar mass of the structure shown.

Tests used:
KB = assay: Cytotoxicity against human KB cells; type: functional; conditions: read-out: ED50 (the source's name)
COLO 205 = assay: Cytotoxicity against human COLO205 cells; type: functional; conditions: read-out: ED50 (the source's name)
RAW264.7 [1] = assay: Inhibition of LPS/IFN-gamma-induced nitrite accumulation in mouse RAW264.7 cells at 0.2 mg/ml by Griess reagent assay; type: functional
In short: (§1)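 RAW 264.7 cells were grown in DMEM with 10% heat-inactivated FCS at 37 °C under 5% CO2. Compound (DMSO vehicle, 0.02–0.5%) was added together with LPS (1 µg/mL) plus IFN-γ (50 U/mL) for 24 h. Medium nitrite was measured with Griess reagent (1% sulfanilamide, 0.1% naphthylenediamine, 5% phosphoric acid) at OD550 against sodium nitrite standards. Data are mean ± SEM of six experiments, each in triplicate.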

RAW264.7 [2] = assay: Inhibition of LPS/IFN-gamma-induced nitrite accumulation in mouse RAW264.7 cells by Griess reagent assay; type: functional, cell-based; in short: as §1
[3] = Cytotoxicity against mouse RAW264.7 cells assessed as cell viability by MTT reduction assay; type: cell-based; conditions: read-out: Activity
In short: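 Viability was read by MTT reduction in RAW 264.7 macrophages exposed for 24 h at 37 °C to LPS (1 µg/mL) plus IFN-γ (50 U/mL) with the compound. Results are expressed relative to unstimulated basal control cells. Data are mean ± SEM of six experiments, each in triplicate.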

| IC50 (RAW264.7 [2]) [µg/mL] | SMILES | EC50 (KB) [µg/mL] | EC50 (COLO 205) [µg/mL] | inhibition at 200 µg/mL (RAW264.7 [1]) [%] | viability [3] [%] |
| --- | --- | --- | --- | --- | --- |
|  | CC1(C)C(O)CC[C@]2(C)[C@H]3CC=C4[C@@H]5C[C@@]6(C)CC(OC6=O)[C@]5(C)CC[C@@]4(C)[C@]3(C)CC[C@@H]12 (some centres undefined) | > 20 | > 20 |  |  |
|  | CC1(C)CC[C@]2(C)CC[C@]3(C)C(=CC(=O)[C@@H]4[C@@]5(C)CCC(=O)C(C)(C)[C@@H]5CC[C@]43C)[C@@H]2C1 | > 20 | > 20 |  |  |
|  | CC(=O)OC[C@]12[C@H](OC(C)=O)[C@H](OC(C)=O)[C@@H]3[C@@H](OC(=O)c4ccccc4)[C@@]14O[C@@]3(C)COC(=O)c1cccnc1C(C)C(C)C(=O)O[C@@H]([C@H](OC(C)=O)[C@@H]2OC(=O)c1ccccc1)[C@]4(C)O (some centres undefined) | > 20 | > 20 |  |  |
|  | CC(=O)OC[C@]12[C@H](O)[C@@H](OC(C)=O)[C@@H]3[C@@H](OC(C)=O)[C@@]14O[C@@]3(C)COC(=O)c1cccnc1[C@@H](C)[C@H](C)C(=O)O[C@@H]([C@H](OC(=O)c1ccc(=O)n(C)c1)[C@@H]2O)[C@]4(C)O [EMARGINATINE E] | 1.7 (≈ 2.09 µM) | 4.1 (≈ 5.03 µM) |  |  |
|  | CC(=O)OC[C@]12[C@H](OC(C)=O)[C@H](OC(C)=O)[C@@H]3[C@@H](OC(=O)c4ccccc4)[C@@]14O[C@@]3(C)COC(=O)c1cccnc1[C@@H](C)[C@H](C)C(=O)O[C@@H]([C@H](O)[C@@H]2OC(=O)c1ccccc1)[C@]4(C)O [EUOJAPONINE C] | > 20 | > 20 |  |  |
| 120 (≈ 264 µM) | CO[C@H]1CC[C@]2(C)[C@H]3C(=O)C[C@@H]4C5=CC(C)(C)CC[C@]5(C)CC[C@@]4(C)[C@]3(C)CC[C@H]2C1(C)C [LAXIFOLONE A] |  |  | > 80 | > 95 |
|  | CC(=O)OC[C@]12[C@H](OC(C)=O)[C@H](OC(C)=O)[C@@H]3[C@@H](OC(C)=O)[C@@]14O[C@@]3(C)COC(=O)c1cccnc1C(C)C(C)C(=O)O[C@@H]([C@H](OC(C)=O)[C@@H]2OC(=O)c1ccccc1)[C@]4(C)O (some centres undefined) [MAYTEINE] | > 20 | > 20 |  |  |
|  | CC1(C)[C@@H](O)CC[C@]2(C)[C@H]3CC=C4[C@@H]5C[C@](C)(C(=O)O)C[C@H](O)[C@]5(C)CC[C@@]4(C)[C@]3(C)CC[C@@H]12 [MAYTENFOLIC ACID] | > 20 | > 20 |  |  |
|  | C[C@H]1C(=O)CC[C@@H]2[C@]1(C)CC(=O)[C@H]1[C@@]2(C)CC[C@@]2(C)[C@@H]3CC(C)(C)CC[C@]3(C)CC[C@]12C [PUTRANJIVADIONE] | > 20 | > 20 |  |  |
